Experimental data taken from ChEMBL document CHEMBL1649230, “Aryl rhodanines specifically inhibit staphylococcal and enterococcal biofilm formation” (Antimicrob Agents Chemother, 2009).
Calls of active or inactive are those of the source. No cut-off for these calls is given here.

What was measured:
[1] = tested on: Staphylococcus aureus; test: Antimicrobial activity against community acquired methicillin-resistant Staphylococcus aureus isolate 24102 assessed as inhibition of bacterial biofilm after 18 hrs by broth microdilution method; type: functional
How it was run: (§1)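 Biofilm MBIC on tissue culture-treated polystyrene 96-well plates. Twofold dilutions, 0.2 to 100 μM final, with 2% DMSO final. Inoculum was an overnight culture diluted 1:100 (~5 × 10^6 cells/well) in 0.5× TSB plus 1% glucose, grown 18 h at 37°C. Wells washed, heat-fixed 60°C 60 min, stained with 0.06% crystal violet, OD600 read. MBIC is the lowest concentration giving ≥80% inhibition versus untreated; geometric mean of ≥3 experiments.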

[2] = tested on: Staphylococcus aureus; test: Antimicrobial activity against Staphylococcus aureus ATCC 35556 assessed as inhibition of primary adhesion of bacterial biofilm to PVC surface under static condition at MBIC after 30 mins by fluorescence emission using BaclLight Live Dead stain; type: functional, organism-based
How it was run: (§2)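 Mid-log S. aureus ATCC 35556 (OD600 0.5) grown in TSB at 37°C, washed, resuspended in PBS. Compound added (0× to 8× MBIC, 2% DMSO). Suspension placed on tissue culture-treated polystyrene or PVC 96-well plates (eight wells per level) or silicone disks in 24-well plates (three wells). Incubated 30 min at 37°C, then washed. BacLight Live/Dead fluorescence read (ex 485, em 530 nm). Result given as fraction adherent versus untreated.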

[3] = tested on: Staphylococcus aureus; test: Antimicrobial activity against Staphylococcus aureus ATCC 35556 assessed as inhibition of primary adhesion of bacterial biofilm to PVC surface under static condition at 4 times MBIC after 30 mins by fluorescence emission using BaclLight Live Dead stain; type: functional, organism-based; how it was run: as §2
[4] = tested on: Staphylococcus aureus; test: Antimicrobial activity against Staphylococcus aureus ATCC 35556 assessed as inhibition of primary adhesion of bacterial biofilm to polystyrene surface under static condition at 0.5 times MBIC after 30 mins by fluorescence emission using BaclLight Live Dead stain; type: functional, organism-based; how it was run: as §2
[5] = tested on: Staphylococcus aureus; test: Antimicrobial activity against Staphylococcus aureus ATCC 35556 assessed as inhibition of primary adhesion of bacterial biofilm to polystyrene surface under static condition pretreated with compound MBIC for 30 mins measured after 30 mins by fluorescence emission using BaclLight Live Dead stain; type: functional
How it was run: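 PBS suspension of mid-log S. aureus ATCC 35556 exposed to compound in tubes for 30 min at 37°C. Cells centrifuged to remove free compound and resuspended in PBS at the original density. They were then placed on tissue culture-treated polystyrene for 30 min at 37°C. Wells washed, BacLight Live/Dead fluorescence read (ex 485, em 530 nm). Fraction adherent calculated versus untreated.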

[6] = tested on: Staphylococcus aureus; test: Antimicrobial activity against community acquired methicillin-resistant Staphylococcus aureus isolate 35392 assessed as inhibition of bacterial biofilm after 18 hrs by broth microdilution method; type: functional; how it was run: as §1
[7] = tested on: Staphylococcus aureus; test: Antimicrobial activity against Staphylococcus aureus ATCC 35556 assessed as effect on protein synthesis at 15 ug/ml; type: functional, organism-based
[8] = tested on: Staphylococcus aureus; test: Antimicrobial activity against Staphylococcus aureus ATCC 35556 assessed as inhibition of primary adhesion of bacterial biofilm to silicone disk surface under static condition at 4 times MBIC after 30 mins by fluorescence emission using BaclLight Live Dead stain; type: functional, organism-based; how it was run: as §2
[9] = tested on: Staphylococcus aureus; test: Antimicrobial activity against Staphylococcus aureus ATCC 35556 assessed as inhibition of primary adhesion of bacterial biofilm to polystyrene surface under static condition at MBIC after 30 mins by fluorescence emission using BaclLight Live Dead stain; type: functional, organism-based; how it was run: as §2
[10] = tested on: Staphylococcus aureus; test: Antimicrobial activity against Staphylococcus aureus ATCC 35556 assessed as effect on protein synthesis at 30 ug/ml; type: functional, organism-based
[11] = tested on: Staphylococcus aureus; test: Antimicrobial activity against community acquired methicillin-resistant Staphylococcus aureus isolate 27687 assessed as inhibition of bacterial biofilm after 18 hrs by broth microdilution method; type: functional; how it was run: as §1
[12] = tested on: Enterococcus faecalis; test: Antimicrobial activity against Enterococcus faecalis ATCC 51299 on medical grade silicone disk assessed as inhibition of bacterial biofilm after 18 hrs by broth microdilution method; type: functional
[13] = tested on: Enterococcus faecalis; test: Antimicrobial activity against vancomycin-resistant Enterococcus faecalis isolate F217 assessed as inhibition of bacterial biofilm after 18 hrs by broth microdilution method; type: functional; how it was run: as §1
[14] = tested on: Enterococcus faecalis; test: Antimicrobial activity against vancomycin-resistant Enterococcus faecalis isolate F217 on medical grade silicone disk assessed as inhibition of bacterial biofilm after 18 hrs by broth microdilution method; type: functional
How it was run: (§3)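 Medical-grade silicone disks glued to 24-well plate bottoms. Compound added to a 1:100 overnight-culture inoculum (0.5× TSB, 1% glucose) at 2% DMSO final; ≥3 wells each, ~18 h at 37°C. Washed with water, heat-fixed 60°C 60 min, stained with 0.06% crystal violet, eluted with 30% acetic acid, OD600 read. Repeated ≥3 times.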

[15] = tested on: Enterococcus faecalis; test: Antimicrobial activity against vancomycin-resistant Enterococcus faecalis isolate F317 on medical grade silicone disk assessed as inhibition of bacterial biofilm after 18 hrs by broth microdilution method; type: functional; how it was run: as §3
[16] = tested on: Staphylococcus aureus; test: Antimicrobial activity against Staphylococcus aureus ATCC 35556 assessed as inhibition of planktonic cell growth at 8 times MBIC; type: functional, organism-based
[17] = tested on: Staphylococcus aureus; test: Effect on PNAG synthesis in Staphylococcus aureus ATCC 35556 by dot blot Western analysis; type: functional, organism-based
How it was run: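 PNAG extracts were made from S. aureus ATCC 35556 grown with compound at 0× to 8× MBIC. Extracts were serially diluted 1:4, spotted onto nitrocellulose and probed with WGA-HRP, detected by chemiluminescent substrate on film. A PNAG-defective Δica::Tc strain extract served as the specificity control.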

[18] = tested on: Staphylococcus epidermidis; test: Antimicrobial activity against methicillin-resistant Staphylococcus epidermidis GTC 18972 assessed as inhibition of bacterial biofilm after 18 hrs by broth microdilution method; type: functional; how it was run: as §1
[19] = tested on: Staphylococcus epidermidis; test: Antimicrobial activity against Staphylococcus epidermidis ATCC 35984 on medical grade silicone disk assessed as inhibition of bacterial biofilm after 18 hrs by broth microdilution method; type: functional; how it was run: as §3
[20] = tested on: Staphylococcus aureus; test: Inhibition of […] of Staphylococcus aureus ATCC 35556 assessed as level of beta-galactosidase activity at 8 times MBIC by Miller assay; type: functional, organism-based
How it was run: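 Stationary-phase autolysis used ATCC 35556 carrying pAJ22, inoculated 1:100 from overnight culture into TSB with 6 μg chloramphenicol/ml and varying compound. Cultures were shaken at 250 rpm, 37°C, for 96 h, sampling OD600 and cell-free supernatants over time. Released β-galactosidase in supernatants was assayed with o-nitrophenyl-β-d-galactopyranoside and reported in Miller units.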

[21] = tested on: Staphylococcus aureus; test: Antimicrobial activity against community acquired methicillin-resistant Staphylococcus aureus isolate 43349 assessed as inhibition of bacterial biofilm after 18 hrs by broth microdilution method; type: functional; how it was run: as §1
[22] = tested on: Staphylococcus aureus; test: Antimicrobial activity against Staphylococcus aureus ATCC 35556 assessed as inhibition of bacterial biofilm formation at 4 times MBIC measured after 4 hrs; type: functional, organism-based
[23] = tested on: Staphylococcus aureus; test: Antimicrobial activity against Staphylococcus aureus ATCC 35556 on medical grade silicone disk assessed as inhibition of bacterial biofilm after 18 hrs by broth microdilution method; type: functional, organism-based
[24] = tested on: Staphylococcus aureus; test: Antimicrobial activity against Staphylococcus aureus ATCC 35556 assessed as inhibition of bacterial biofilm formation at 4 times MBIC measured after 6 hrs; type: functional, organism-based
[25] = tested on: Staphylococcus aureus; test: Antimicrobial activity against Staphylococcus aureus ATCC 35556 assessed as inhibition of primary adhesion of bacterial biofilm to silicone disk surface under shaking condition at 4 times MBIC after 30 mins by fluorescence emission using BaclLight Live Dead stain; type: functional, organism-based

| SMILES | MBIC [1] | inhibition [2] | inhibition [3] | inhibition [4] | inhibition (INH) [5] | MBIC [6] | inhibition [7] | inhibition [8] | inhibition [9] | inhibition [10] | MBIC [13] | MBIC90 [14] | MBIC90 [15] | other results |
| --- | --- | --- | --- | --- | --- | --- | --- | --- | --- | --- | --- | --- | --- | --- |
| CCOc1cc(/C=C2\SC(=S)N(c3cccnc3)C2=O)ccc1O | 19.8 µM | Active | Active | Active | >=80% | 25 µM | inactive | Active | Active | inactive |  |  |  |  |
| C=CCOc1cc(/C=C2\SC(=S)N(c3ccc(F)cc3)C2=O)ccc1O | 100 µM |  |  |  |  | 39.7 µM |  |  |  |  |  |  |  | MBIC [11]: 50 µM; MBIC90 [12]: 100 µM |
| CCOc1cc(/C=C2\SC(=S)N(c3cccc(F)c3)C2=O)ccc1O |  |  |  |  |  |  |  |  |  |  | 29.7 µM | >=100 uM | >=100 uM |  |
| CCOc1cc(/C=C2\SC(=S)N(c3ccc(F)cc3)C2=O)ccc1O |  | Active | Active | Active | >=80% |  | inactive | Active | Active | inactive | 12.5 µM | >=100 uM | >=100 uM | inhibition [16]: inactive; inhibition [17]: inactive; MBIC [18]: 21 µM; MBIC90 [19]: 42 µM; inhibition [20]: inactive; MBIC [21]: 35.4 µM; inhibition [22]: Active; Activity [23]: Dose-dependent effect; inhibition [24]: Active; inhibition [25]: Active |
